According to EPA's CvTdb concentration-time database:
Blank lines part the entries; values can stand above or below the molecule they belong to.

Key:
Rat [1] = assay: concentration in brain after dosing; settings: 1.5 h; dosed: 2-Methyltetrahydrofuran; 40 mg/kg; iv; Male; Harlan Sprague Dawley
Rat [2] = assay: concentration in plasma after dosing; settings: 0.75 h; dosed: 2-Methyltetrahydrofuran; 40 mg/kg; iv; Male; Harlan Sprague Dawley
Rat [3] = assay: concentration in brain after dosing; settings: 0.2 h; dosed: 2-Methyltetrahydrofuran; 40 mg/kg; iv; Male; Harlan Sprague Dawley
Rat [4] = assay: concentration in plasma after dosing; settings: 7 min; dosed: 2-Methyltetrahydrofuran; 40 mg/kg; iv; Male; Harlan Sprague Dawley
Rat [5] = assay: concentration in brain after dosing; settings: 4 h; dosed: 2-Methyltetrahydrofuran; 40 mg/kg; iv; Female; Harlan Sprague Dawley
Rat [6] = assay: concentration in brain after dosing; settings: 7 min; dosed: 2-Methyltetrahydrofuran; 40 mg/kg; iv; Male; Harlan Sprague Dawley
Rat [7] = assay: concentration in plasma after dosing; settings: 6 h; dosed: 2-Methyltetrahydrofuran; 40 mg/kg; iv; Male; Harlan Sprague Dawley
Rat [8] = assay: concentration in liver after dosing; settings: 1 h; dosed: Fluorotelomer alcohol 8+2; 80 mg/kg; oral; Female; Harlan Sprague Dawley
Rat [9] = assay: concentration in plasma after dosing; settings: 3 h; dosed: Fluorotelomer alcohol 8+2; 12 mg/kg; oral; Male; Harlan Sprague Dawley
Rat [10] = assay: concentration in plasma after dosing; settings: dosed: Fluorotelomer alcohol 8+2, 12 mg/kg, oral, Male, Harlan Sprague Dawley
Rat [11] = assay: concentration in brain after dosing; settings: 1 h; dosed: Fluorotelomer alcohol 8+2; 80 mg/kg; oral; Female; Harlan Sprague Dawley
Rat [12] = assay: concentration in brain after dosing; settings: 12 h; dosed: Fluorotelomer alcohol 8+2; 80 mg/kg; oral; Female; Harlan Sprague Dawley
Rat [13] = assay: concentration in plasma after dosing; settings: 3 h; dosed: 678-39-7; 12 mg/kg; iv; Male; F344
Rat [14] = assay: concentration in kidney after dosing; settings: 12 h; dosed: Fluorotelomer alcohol 8+2; 24 mg/kg; oral; Male; Harlan Sprague Dawley
Rat [15] = assay: concentration in liver after dosing; settings: 1 h; dosed: Perfluorohexanoic Acid; 80 mg/kg; oral; Female; Harlan Sprague Dawley
Rat [16] = assay: concentration in plasma after dosing; settings: dosed: Perfluorohexanoic Acid, 40 mg/kg, oral, Male, Harlan Sprague Dawley
Rat [17] = assay: concentration in plasma after dosing; settings: dosed: Perfluorohexanoic Acid, 80 mg/kg, oral, Male, Harlan Sprague Dawley
Rat [18] = assay: concentration in plasma after dosing; settings: 0.5 h; dosed: Perfluorohexanoic Acid; 80 mg/kg; oral; Male; Harlan Sprague Dawley
Rat [19] = assay: concentration in liver after dosing; settings: 1 h; dosed: Perfluorohexanoic Acid; 80 mg/kg; oral; Male; Harlan Sprague Dawley
Rat [20] = assay: concentration in plasma after dosing; settings: 1.5 h; dosed: Perfluorohexanoic Acid; 40 mg/kg; iv; Male; F344
Rat [21] = assay: concentration in plasma after dosing; settings: 1 h; dosed: Perfluorohexanoic Acid; 40 mg/kg; iv; Male; F344
human = assay: concentration in blood after dosing; settings: dosed: trichloroethylene, 100 ppm, inhalation, duration: 4 hr, person
In short: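 Sampling and analytical methods are those of each source and frequently went unreported. The concentration-versus-time and amount-versus-time points were compiled from published in vivo toxicokinetic studies and two structured collections. Most were digitised from plot screenshots with WebPlotDigitizer, with others copied from tables, in the reported units.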

Rat [22] = assay: concentration in kidney after dosing; settings: 24 h; dosed: Perfluorooctane Sulfonate; 2 mg/kg; oral; Female; Harlan Sprague Dawley
Rat [23] = assay: concentration in kidney after dosing; settings: 864 h; dosed: Perfluorooctane Sulfonate; 20 mg/kg; oral; Male; Harlan Sprague Dawley
Rat [24] = assay: concentration in kidney after dosing; settings: 6 h; dosed: Perfluorooctane Sulfonate; 2 mg/kg; oral; Female; Harlan Sprague Dawley
Rat [25] = assay: concentration in brain after dosing; settings: 24 h; dosed: Perfluorooctane Sulfonate; 2 mg/kg; oral; Female; Harlan Sprague Dawley
Rat [26] = assay: concentration in plasma after dosing; settings: dosed: Perfluorooctane Sulfonate, 2 mg/kg, oral, Female, Harlan Sprague Dawley
Rat [27] = assay: concentration in liver after dosing; settings: 3360 h; dosed: Perfluorooctane Sulfonate; 20 mg/kg; oral; Male; Harlan Sprague Dawley
Rat [28] = assay: concentration in liver after dosing; settings: 864 h; dosed: Perfluorooctane Sulfonate; 2 mg/kg; oral; Female; Harlan Sprague Dawley
Rat [29] = assay: concentration in plasma after dosing; settings: 0.25 h; dosed: Gemfibrozil; 100 mg/kg; oral; Male; Sprague-Dawley
Rat [30] = assay: concentration in plasma after dosing; settings: 2 h; dosed: Gemfibrozil; 100 mg/kg; oral; Male; Sprague-Dawley
Rat [31] = assay: concentration in plasma after dosing; settings: 15 h; dosed: Gemfibrozil; 50 mg/kg; oral; Male; Sprague-Dawley
Rat [32] = assay: concentration in plasma after dosing; settings: 10 h; dosed: Gemfibrozil; 50 mg/kg; oral; Male; Sprague-Dawley
Rat [33] = assay: concentration in plasma after dosing; settings: 0.5 h; dosed: Gemfibrozil; 50 mg/kg; oral; Male; Sprague-Dawley
Rat [34] = assay: concentration in plasma after dosing; settings: 0.25 h; dosed: Gemfibrozil; 4.29 mg/kg; oral; Male; Sprague-Dawley

Compound: CC1CCCO1 (stereo not given) [2-Methyltetrahydrofuran]
concentration in brain (Rat [1]): 2800 ng/mL
concentration in plasma (Rat [2]): 31600 ng/mL
concentration in brain (Rat [3]): 24100 ng/mL
concentration in plasma (Rat [4]): 41500 ng/mL
concentration in brain (Rat [5]): 111 ng/mL
concentration in brain (Rat [6]): 23700 ng/mL
concentration in plasma (Rat [7]): 16.9 ng/mL

Compound: O=C(O)C(F)(F)C(F)(F)C(F)(F)C(F)(F)C(F)(F)F [Perfluorohexanoic Acid]
concentration in liver (Rat [15]): 41600 ng/g
concentration in plasma (Rat [16]; 0.25 h): 54000 ng/mL
concentration in plasma (Rat [16]; 6 h): 31300 ng/mL
concentration in plasma (Rat [17]; 5 min): 29100 ng/mL
concentration in plasma (Rat [17]; 9 h): 4040 ng/mL
concentration in plasma (Rat [18]): 151000 ng/mL
concentration in liver (Rat [19]): 88800 ng/g
concentration in plasma (Rat [20]): 175 ng/mL
concentration in plasma (Rat [21]): 20100 ng/mL

Compound: ClC=C(Cl)Cl [trichloroethylene]
concentration in blood (human; 0 h): 13000 nM
concentration in blood (human; 0.17 h): 4900 nM
concentration in blood (human; 0.5 h): 3280 nM
concentration in blood (human; 1 h): 2200 nM
concentration in blood (human; 1.5 h): 1680 nM
concentration in blood (human; 2 h): 1340 nM
concentration in blood (human; 3 h): 1070 nM
concentration in blood (human; 4 h): 865 nM
concentration in blood (human; 6 h): 583 nM
concentration in blood (human; 8 h): 392 nM
concentration in blood (human; 10 h): 259 nM

Compound: O=S(=O)([O-])C(F)(F)C(F)(F)C(F)(F)C(F)(F)C(F)(F)C(F)(F)C(F)(F)C(F)(F)F [Perfluorooctane Sulfonate]
concentration in kidney (Rat [22]): 14600 ng/g
concentration in kidney (Rat [23]): 19300 ng/g
concentration in kidney (Rat [24]): 3800 ng/g
concentration in brain (Rat [25]): 851 ng/g
concentration in plasma (Rat [26]; 5 min): 38.2 ng/mL
concentration in plasma (Rat [26]; 12 h): 7740 ng/mL
concentration in plasma (Rat [26]; 1200 h): 892 ng/mL
concentration in liver (Rat [27]): 23900 ng/g
concentration in liver (Rat [28]): 11100 ng/g

More lines, now with the values ahead:

concentration in liver (Rat [8]): 1340 ng/g
concentration in plasma (Rat [9]): 726 ng/mL
concentration in plasma (Rat [10]; 1 h): 650 ng/mL
concentration in plasma (Rat [10]; 24 h): 210 ng/mL
concentration in brain (Rat [11]): 252 ng/g
concentration in brain (Rat [12]): 432 ng/g
concentration in plasma (Rat [13]): 735 ng/mL
concentration in kidney (Rat [14]): 751 ng/g
Compound: O=C(O)CCC(F)(F)C(F)(F)C(F)(F)C(F)(F)C(F)(F)C(F)(F)C(F)(F)F [Fluorotelomer acid 7+3]

concentration in plasma (Rat [29]): 72300 ng/mL
concentration in plasma (Rat [30]): 10700 ng/mL
concentration in plasma (Rat [31]): 1550 ng/mL
concentration in plasma (Rat [32]): 4380 ng/mL
concentration in plasma (Rat [33]): 7800 ng/mL
concentration in plasma (Rat [34]): 1640 ng/mL
Compound: Cc1ccc(C)c(OCCCC(C)(C)C(=O)O)c1 [Gemfibrozil]
